# Screening results from PubChem BioAssay.
# H9c2 TAG inh = triacylglycerol accumulation inhibition. H9c2 cells, Nile Red lipid (TAG) fluorescence; cells loaded with 200 µM oleic acid. inhibition, % at 12.5 µM. actives 0.66% (n = 230,000);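 active = pattern-corrected inhibition of lipid staining of at least 50% with the nuclear-stain viability signal not falling by more than 50%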;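 note: 0% = DMSO wells and 100% = triacsin C control wells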
# AHR act = human AHR activation; actives 2.5% (n = 320,000); AHR-responsive luciferase reporter cells, luminescence; P35869; AID 2796; activation, % at 5 µM; in the data active = activation above about 47%;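 note: 0% = vehicle wells and 100% = reference agonist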
# Target sequence (P35869 whole entry, looked up): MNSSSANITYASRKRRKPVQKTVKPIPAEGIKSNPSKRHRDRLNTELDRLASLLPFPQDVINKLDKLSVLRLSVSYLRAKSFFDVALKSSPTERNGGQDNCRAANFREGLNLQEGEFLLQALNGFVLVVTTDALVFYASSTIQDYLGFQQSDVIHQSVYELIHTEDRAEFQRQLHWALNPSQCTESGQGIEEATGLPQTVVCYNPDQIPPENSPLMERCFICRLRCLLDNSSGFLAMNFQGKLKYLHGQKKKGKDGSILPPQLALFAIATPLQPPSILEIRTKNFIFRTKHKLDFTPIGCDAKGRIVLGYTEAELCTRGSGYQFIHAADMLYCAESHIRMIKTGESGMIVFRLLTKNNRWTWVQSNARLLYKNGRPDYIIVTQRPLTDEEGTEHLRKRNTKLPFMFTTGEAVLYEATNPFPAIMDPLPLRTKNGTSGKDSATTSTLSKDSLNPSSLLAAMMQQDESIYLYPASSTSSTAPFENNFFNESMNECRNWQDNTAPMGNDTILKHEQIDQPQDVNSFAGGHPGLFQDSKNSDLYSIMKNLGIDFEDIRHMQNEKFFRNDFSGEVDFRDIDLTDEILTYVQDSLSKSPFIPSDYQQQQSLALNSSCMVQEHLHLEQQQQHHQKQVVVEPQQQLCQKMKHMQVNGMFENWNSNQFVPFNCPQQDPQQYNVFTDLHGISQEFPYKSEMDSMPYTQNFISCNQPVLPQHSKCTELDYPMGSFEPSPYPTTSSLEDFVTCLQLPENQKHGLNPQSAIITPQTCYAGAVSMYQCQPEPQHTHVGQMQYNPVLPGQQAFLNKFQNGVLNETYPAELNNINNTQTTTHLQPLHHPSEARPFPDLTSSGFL
# TbMetRS inhib = Trypanosoma brucei MetRS inhibition. AID 624268. purified T. brucei MetRS, ATP depletion, Kinase-Glo luminescence. actives 0.4% (n = 360,000). inhibition, % at 11.9 µM;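 active = inhibition above a per-plate cutoff of the control wells' mean inhibition plus 3 SD, cut at about 5.5% in these data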;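 note: 0% = DMSO wells median and 100% = median of wells with control inhibitor compound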
#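 Test system – parasite MetRS enzyme · Reagent – substrates ATP, L-methionine and bulk Escherichia coli tRNA · Doses – 11.9 µM compound single dose, 0.9% DMSO · Times – 15 min enzyme-compound preincubation, 2 h reaction, 10 min detection, 25 °C · Signal – Kinase-Glo luminescence, ATP depletion format · Controls – DMSO-only wells as low control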
# Efflux pump mplx = blocks antifungal efflux pumps in multiplex yeast assay; S. cerevisiae Candida pump triplex, Nile Red efflux; inhibition, % at 10 µM; actives 0.44% (n = 330,000);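 active = plate passing quality check with inhibition over a set limit, or well fluorescence over plate mean plus 4 SD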;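 note: Nile Red retained in pooled yeast measured as flow cytometry median fluorescence; 0% = buffer negative control and 100% = Enniatin B positive control; higher means more Nile Red kept so more efflux inhibition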
# SMARCA2 act = activators of SMARCA2 function | activation, % at 9.1 µM | MG213 cells, MMTV-luciferase reporter, dexamethasone, overnight | actives 1% (n = 370,000); in the data active = activation above about 7.8%;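 note: 0% = vehicle wells and 100% = reference activator wells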
# SMARCA2 act conf = SMARCA2 activation, confirmation screen; shares compounds with SMARCA2 act; activation, % at 9.1 µM; MG213 cells, MMTV-luciferase with dexamethasone, luminescence, overnight; MG213 cells expressing E1A, Rb sequestered; DMSO wells 0%, reference activator 100%; actives 30% (n = 3,500);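 active = activation above its plate's cutoff, the mean activation of tested wells plus 3 SD, cut at about 7.9% in these data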
# VP16 Luc act = GAL4-VP16 reporter activation counter-screen; shares compounds with SMARCA2 act; actives 41% (n = 3,500); activation, % at 9.1 µM; HEK293 GAL4-VP16 pG5luc reporter, luciferase luminescence; scaled: DMSO wells 0%, SAHA wells 100%;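 active = activation above the solvent-only control well mean plus 3 SD, averaged across control plates, cut at about 5.2% in these data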
# An asterisk follows results filed as active; . = no result shown. The list is not random: actives were taken first. Their share in the collection is about 4.1%.
SMILES,H9c2 TAG inh,AHR act,TbMetRS inhib,Efflux pump mplx,SMARCA2 act,SMARCA2 act conf,VP16 Luc act
C(=NN=C(NN=Cc1cccs1)NN=Cc1cccs1)c1cccs1,17.9,.,-0.2,.,12.1*,-1.9,5.1
COc1ccc(C(=O)Nc2cccc(/C(C)=N\NC(=O)c3ccoc3C)c2)cc1OC,-6.3,.,-0.5,.,8.4*,-2.9,7.9*
CN(C(=O)C1CCC(=O)N(Cc2cccc(F)c2)C1)C1CCCCC1 (stereo not drawn),-5.7,8.0,-0.1,0.2,9.1*,10.9*,12.6*
COc1cccc(CN2CCSCC2)c1OC,-31.4,0.0,-0.7,-0.1,1.2,.,.
Cc1ccc(C(=O)c2cc(C)sc2NC(=O)CN2CCN(C(=O)c3ccco3)CC2)cc1,32.4,2.0,-0.5,0.3,8.8*,-0.4,-0.3
CCN(CC)C(=O)Cn1c(=O)n(CCC(=O)Nc2ccc(F)cc2)c(=O)c2sccc21,.,0.1,0.3,-0.2,-3.3,.,.
Cc1ccc2c(CN(C)Cc3ccccc3)cc(=O)oc2c1,.,.,-0.1,.,10.7*,12.4*,11.5*
COC(=O)c1sccc1NC(=O)c1ccc(OC)cc1,5.2,16.8,-0.9,-0.2,16.6*,4.5,0.3
COc1ccc(Nc2nc(C)c(-c3ccccc3)s2)cc1,.,-0.6,-0.3,-0.1,10.6*,4.5,5.9*
COc1ccc(C(=O)Nc2cccc(C)c2)cc1,.,-0.2,-0.5,0.0,9.6*,13.5*,8.4*
O=C1CN(S(=O)(=O)c2cc(Br)ccc2Br)CCN1,-4.5,0.6,0.8,0.1,0.2,.,.
O=C(Nc1ccc(N2CCOCC2)nc1)c1ccccc1Cl,14.9,-5.2,-0.5,0.1,9.6*,1.7,2.4
O=[N+]([O-])c1nn(-c2ccccc2)n(O)c1=NCCc1ccccc1,.,6.9,0.3,-0.2,11.2*,5.6,2.8
O=C(NCc1ccco1)C1CCCN(S(=O)(=O)c2ccc([N+](=O)[O-])cc2)C1 (stereo not drawn),.,.,.,.,3.0,.,.
CCOC(=O)C1(Cc2ccccc2)CCN(Cc2ccnc3ccccc23)CC1,.,.,.,.,-8.4,.,.
CC(=O)CC[C@H]1CC[C@]2(CCCN(C(=O)C(C)(C)C)C2)O1,.,.,.,.,-3.2,.,.
CN1C(=S)SC2CS(=O)(=O)CC21C (stereo not drawn),-2.2,2.7,-0.4,0.3,11.8*,-3.5,-1.1
Cc1cc2c(NC(=O)CCCC(=O)O)cccc2nn1,10.6,-1.1,-0.8,0.1,-1.8,.,.
O=[N+]([O-])c1cccc(-c2ccc(/C=N/Nc3nc(N4CCCCC4)nc(N4CCCCC4)n3)o2)c1,21.6,1.5,0.7,-0.2,8.9*,-5.2,0.1
CCOC(=O)c1sc(=NC(=O)c2cccc(C)c2)n(C)c1C,-6.1,14.2,0.3,-0.1,13.4*,5.1,5.9*
Cn1c(N)c(C(=O)/C=C/c2ccccc2)c(=O)[nH]c1=O,.,47.3*,-1.1,-1.4,11.7*,7.7,9.4*
Cn1cnnc1SCC(=O)Nc1ccccc1,-11.6,2.9,-0.2,0.1,1.3,.,.
COc1cc2c(cc1OC)C(CSc1ccccc1C(=O)O)=NC(C)(C)C2,1.5,2.4,1.1,0.1,9.3*,9.4*,5.8*
COc1ccc(C(C(=O)N(C)C2CCCC2)N(Cc2ccc(F)cc2)C(=O)c2csc(-c3ccccc3)n2)cc1OC (stereo not drawn),.,.,.,.,-4.3,.,.
CCOc1ccc(NC(=O)C/C(C)=N/NC(=O)c2cnccn2)cc1,-1.8,.,-0.5,0.5,8.9*,3.0,3.2
SMILES,H9c2 TAG inh,AHR act,TbMetRS inhib,Efflux pump mplx,SMARCA2 act,SMARCA2 act conf,VP16 Luc act
COCc1[nH]nc2c1C(c1ccc(F)cc1)N(c1ccc(OC)cc1)C2=O (stereo not drawn),.,.,.,.,-3.6,.,.
CC(C)(C)N(Cc1cn(CC2CCCCC2)nn1)S(=O)(=O)c1ccc(F)cc1Br,.,.,.,.,-6.2,.,.
O=C(CCc1ccccc1)N[C@H]1[C@@H](OC(=O)c2ccco2)CCC[C@@]12C(=O)N(Cc1ccccc1)c1ccccc12,.,.,.,.,0.3,.,.
CC12CCC(c3c(C(=O)O)nn(-c4ccccc4)c31)C2(C)C (stereo not drawn),.,0.6,-1.1,0.0,9.4*,-2.2,0.0
O=C(NNC1=C(C(=O)C(F)(F)F)CCC1)c1ccc(Cl)cc1,.,1.8,-0.6,0.0,14.1*,-4.8,-0.2
O=C(Nc1ccc2c(c1)OCO2)c1nn(-c2ccccc2)c(=O)c2ccccc12,9.6,26.0,0.2,-0.1,-0.7,.,.
Cc1ccc2c(c1)c1c(n2CC(O)Cn2ccnc2C)C(=O)CCC1 (stereo not drawn),14.7,2.9,-0.5,0.1,-1.1,.,.
CN(C)CCNc1cccc2sc3ccc(O)cc3c(=O)c12,.,.,-0.2,.,15.6*,31.5*,8.4*
COc1ccc(OCc2cc(C(=O)N3C[C@@H](C)O[C@@H](C)C3)no2)c(Cl)c1,7.1,6.5,-0.1,4.4,8.3*,3.4,3.6
O=C(Nc1ccc(N2CCOCC2)cc1)c1nc2ccccc2s1,5.8,6.7,-0.1,0.2,12.5*,8.5*,11.9*
COC(=O)C1CN(Cc2ccccc2)CCS(=O)(=O)N1Cc1ccc(C(F)(F)F)cc1 (stereo not drawn),.,.,.,.,-2.9,.,.
Cc1cccc(OCCCN2CCC(C(O)(c3ccccc3)c3ccccc3)CC2)c1,.,.,.,.,-2.5,.,.
CCOc1ccc(Nc2ccc(N)c(S(=O)(=O)O)c2)cc1,1.3,.,-0.2,.,-0.1,.,.
CCCS(=O)(=O)Nc1ccc(Nc2c3ccccc3nc3ccccc23)c(OC)c1,13.3,.,-0.2,.,15.1*,23.6*,2.7
CCCSc1nc2sc3c(c2c(=O)[nH]1)CC(C)CC3 (stereo not drawn),.,24.4,-0.2,0.2,-2.6,.,.
C[C@H]1CN(C(=O)OC(C)(C)C)CCN1c1ccc(N2CCS(=O)(=O)CC2)c(C#N)c1,.,.,.,.,-3.9,.,.
COCCn1c(=O)[nH]c2cc(C(=O)Nc3nnc(C)s3)ccc21,.,13.2,-0.9,0.0,8.2*,4.4,2.8
Clc1ccc(CN2CCN(N=Cc3cccc(OCc4ccccc4)c3)CC2)cc1,.,.,.,.,1.5,.,.
O=C(N/N=C/C1=C(N2CCOCC2)C(=C\c2ccccc2)/CC1)Nc1ccccc1,.,0.5,1.9,0.1,-0.1,.,.
O=C(c1cc(Cl)ccc1Cl)N1CCOCC1,.,-1.1,-0.2,0.0,10.5*,8.2*,1.4
C#CCNC(=O)C[C@@H]1C(=O)N(Cc2ccc(OC)cc2)C2=CCN(C(=O)OC(C)(C)C)C[C@]21C(=O)OCC,.,.,.,.,-1.6,.,.
COc1ccc(NC(=O)c2ccc3[nH]c(C)c(C)c3c2)cc1,.,.,-0.6,-0.2,18.2*,9.5*,4.1
O=C(Nc1ccncc1)Nc1ccc(F)c(Cl)c1,9.4,10.8,-0.6,0.0,-3.0,.,.
COc1cccc(NC(=O)CCc2c(C)nn(-c3ccc(N4CCOCC4)nn3)c2C)c1,.,5.7,0.5,-0.1,10.6*,1.8,2.9
CC(=O)C1=C(C)NC(SCC(=O)c2ccc(Cl)c(Cl)c2)=C(C#N)C1c1ccco1 (stereo not drawn),.,41.9,0.0,-0.1,8.6*,-5.2,-0.4
